Reference: ChEMBL document CHEMBL3526002, “Tissue distribution and identification of radioactivity components at elimination phase after oral administration of [¹⁴C]CS-1036, an α-amylase inhibitor, to rats” (Drug Metab Dispos, 2013)

Key:
Parameters in all cases: dose 5 mg/kg, dosed compound name [14C]CS-1036, route oral
Conditions in all cases: in vivo
[1] = test system: Cerebellum; experiment: Drug uptake in albino F344/DuCrlCrlj rat cerebellum at 5 mg/kg, po after 336 hrs by liquid scintillation counting; assay type: ADME, organism-based
[2] = test system: Heart; experiment: Drug uptake in albino F344/DuCrlCrlj rat heart assessed as ng equivalent of CS-1036 at 5 mg/kg, po after 1 hr by liquid scintillation counting; assay type: ADME, organism-based
[3] = test system: Adrenal gland; experiment: Drug uptake in albino F344/DuCrlCrlj rat adrenal gland at 5 mg/kg, po after 168 hrs by liquid scintillation counting; assay type: ADME, organism-based
[4] = test system: Pancreas; experiment: Drug uptake in albino F344/DuCrlCrlj rat pancreas at 5 mg/kg, po after 8 hrs by liquid scintillation counting; assay type: ADME, organism-based
[5] = test system: Blood; experiment: Drug uptake in albino F344/DuCrlCrlj rat blood at 5 mg/kg, po after 1 hr by liquid scintillation counting; assay type: ADME, organism-based
Outline: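 Male F344/DuCrlCrlj rats (159–167 g; n = 3 per time point) received a single oral dose of [14C]CS-1036 at 5 mg/kg. Blood was taken from the abdominal aorta at 1, 4, 8, 24, 72, 168 and 336 h. Radioactivity was counted by LSC with external-standard efficiency correction. Results were converted to ng equivalent of CS-1036/ml using specific activity and sample volume, and reported as mean + S.D.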

[6] = test system: Aorta; experiment: Drug uptake in albino F344/DuCrlCrlj rat aorta assessed as ng equivalent of CS-1036 at 5 mg/kg, po after 168 hrs by liquid scintillation counting; assay type: ADME, organism-based
[7] = test system: Cerebellum; experiment: Drug uptake in albino F344/DuCrlCrlj rat cerebellum at 5 mg/kg, po after 4 hrs by liquid scintillation counting; assay type: ADME, organism-based
[8] = test system: Liver; experiment: Drug uptake in albino F344/DuCrlCrlj rat liver assessed as ng equivalent of CS-1036 at 5 mg/kg, po after 168 hrs by liquid scintillation counting; assay type: ADME, organism-based
[9] = test system: Thymus; experiment: Drug uptake in albino F344/DuCrlCrlj rat thymus at 5 mg/kg, po after 24 hrs by liquid scintillation counting; assay type: ADME, organism-based
[10] = Drug uptake in albino F344/DuCrlCrlj rat brown fat assessed as ng equivalent of CS-1036 at 5 mg/kg, po after 1 hr by liquid scintillation counting; assay type: ADME, organism-based, Brown adipose tissue
[11] = test system: Cerebrum; experiment: Drug uptake in albino F344/DuCrlCrlj rat cerebrum at 5 mg/kg, po after 4 hrs by liquid scintillation counting; assay type: ADME, organism-based
Outline: (§1)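 Single oral [14C]CS-1036 at 5 mg/kg was given to male rats (159–167 g; n = 3). Cerebrum was collected after aortic bleeding at 1, 4, 8, 24, 72, 168 or 336 h, weighed, and homogenized in 2 volumes of saline. A 0.5 ml aliquot was solubilized in Soluene-350 and counted by LSC with external-standard correction. Results are in ng equivalent/g tissue from specific activity and sample weight.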

[12] = Drug uptake in albino F344/DuCrlCrlj rat skeletal muscle at 5 mg/kg, po after 72 hrs by liquid scintillation counting; assay type: ADME, organism-based, Muscle tissue
[13] = test system: Liver; experiment: Drug uptake in albino F344/DuCrlCrlj rat liver at 5 mg/kg, po after 24 hrs by liquid scintillation counting; assay type: ADME, organism-based
[14] = test system: Pancreas; experiment: Drug uptake in albino F344/DuCrlCrlj rat pancreas assessed as ng equivalent of CS-1036 at 5 mg/kg, po after 4 hrs by liquid scintillation counting; assay type: ADME, organism-based
[15] = test system: Large intestine; experiment: Drug uptake in albino F344/DuCrlCrlj rat large intestine assessed as ng equivalent of CS-1036 at 5 mg/kg, po after 72 hrs by liquid scintillation counting; assay type: ADME, organism-based
[16] = test system: Cerebrum; experiment: Drug uptake in albino F344/DuCrlCrlj rat cerebrum assessed as ng equivalent of CS-1036 at 5 mg/kg, po after 336 hrs by liquid scintillation counting; assay type: ADME, organism-based; outline: as §1
[17] = Drug uptake in albino F344/DuCrlCrlj rat epididymis at 5 mg/kg, po after 8 hrs by liquid scintillation counting; assay type: ADME, organism-based
[18] = Drug uptake in albino F344/DuCrlCrlj rat epididymis at 5 mg/kg, po after 24 hrs by liquid scintillation counting; assay type: ADME, organism-based
[19] = Drug uptake in albino F344/DuCrlCrlj rat fat at 5 mg/kg, po after 72 hrs by liquid scintillation counting; assay type: ADME, organism-based, Adipose tissue
Outline: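 Male F344/DuCrlCrlj rats (bought at 7 weeks, acclimatized 5–6 days; 159–167 g; n = 3 per time point) received a single oral dose of [14C]CS-1036 at 5 mg/kg. White adipose tissue was collected after abdominal aortic bleeding at 1, 4, 8, 24, 72, 168 or 336 h. Samples were counted by LSC with external-standard efficiency correction. Results were converted to ng equivalents per g from specific activity and sample weight.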

[20] = Drug uptake in albino F344/DuCrlCrlj rat bone marrow at 5 mg/kg, po after 8 hrs by liquid scintillation counting; assay type: ADME, organism-based
[21] = test system: Pancreas; experiment: Drug uptake in albino F344/DuCrlCrlj rat pancreas assessed as ng equivalent of CS-1036 at 5 mg/kg, po after 1 hr by liquid scintillation counting; assay type: ADME, organism-based
[22] = Drug uptake in albino F344/DuCrlCrlj rat brown fat assessed as ng equivalent of CS-1036 at 5 mg/kg, po after 24 hrs by liquid scintillation counting; assay type: ADME, organism-based, Brown adipose tissue
[23] = Drug uptake in albino F344/DuCrlCrlj rat skeletal muscle assessed as ng equivalent of CS-1036 at 5 mg/kg, po after 72 hrs by liquid scintillation counting; assay type: ADME, organism-based, Muscle tissue
[24] = Drug uptake in albino F344/DuCrlCrlj rat bone marrow assessed as ng equivalent of CS-1036 at 5 mg/kg, po after 1 hr by liquid scintillation counting; assay type: ADME, organism-based
[25] = test system: Aorta; experiment: Drug uptake in albino F344/DuCrlCrlj rat aorta at 5 mg/kg, po after 72 hrs by liquid scintillation counting; assay type: ADME, organism-based
[26] = test system: Lung; experiment: Drug uptake in albino F344/DuCrlCrlj rat lung at 5 mg/kg, po after 336 hrs by liquid scintillation counting; assay type: ADME, organism-based
[27] = test system: Adrenal gland; experiment: Drug uptake in albino F344/DuCrlCrlj rat adrenal gland assessed as ng equivalent of CS-1036 at 5 mg/kg, po after 8 hrs by liquid scintillation counting; assay type: ADME, organism-based
[28] = test system: Large intestine; experiment: Drug uptake in albino F344/DuCrlCrlj rat large intestine at 5 mg/kg, po after 1 hr by liquid scintillation counting; assay type: ADME, organism-based
[29] = test system: Small intestine; experiment: Drug uptake in albino F344/DuCrlCrlj rat small intestine at 5 mg/kg, po after 8 hrs by liquid scintillation counting; assay type: ADME, organism-based
[30] = test system: Plasma; experiment: Drug uptake in albino F344/DuCrlCrlj rat plasma assessed as ng equivalent of CS-1036 at 5 mg/kg, po after 8 hrs by liquid scintillation counting; assay type: ADME, organism-based
[31] = test system: Plasma; experiment: Drug uptake in albino F344/DuCrlCrlj rat plasma assessed as ng equivalent of CS-1036 at 5 mg/kg, po after 168 hrs by liquid scintillation counting; assay type: ADME, organism-based
[32] = test system: Lung; experiment: Drug uptake in albino F344/DuCrlCrlj rat lung assessed as ng equivalent of CS-1036 at 5 mg/kg, po after 24 hrs by liquid scintillation counting; assay type: ADME, organism-based
[33] = test system: Large intestine; experiment: Drug uptake in albino F344/DuCrlCrlj rat large intestine at 5 mg/kg, po after 24 hrs by liquid scintillation counting; assay type: ADME, organism-based

Radiolabel recovery [1]: 5.41 ngequiv/g | Radiolabel recovery [2]: 1.1 ngequiv/g | Radiolabel recovery [3]: 78.9 ngequiv/g | Radiolabel recovery [4]: 325 ngequiv/g | Radiolabel recovery [5]: 60.5 ngequiv/ml | Radiolabel recovery [6]: 6.8 ngequiv/g | Radiolabel recovery [7]: 11.2 ngequiv/g | Radiolabel recovery [8]: 9.1 ngequiv/g | Radiolabel recovery [9]: 53.3 ngequiv/g | Radiolabel recovery [10]: 4.1 ngequiv/g | Radiolabel recovery [11]: 12.2 ngequiv/g | Radiolabel recovery [12]: 16.5 ngequiv/g | Radiolabel recovery [13]: 266 ngequiv/g | Radiolabel recovery [14]: 52 ngequiv/g | Radiolabel recovery [15]: 29.5 ngequiv/g | Radiolabel recovery [16]: 2.36 ngequiv/g | Radiolabel recovery [17]: 40.8 ngequiv/g | Radiolabel recovery [18]: 40.8 ngequiv/g | Radiolabel recovery [19]: 194 ngequiv/g | Radiolabel recovery [20]: 75 ngequiv/g | Radiolabel recovery [21]: 11 ngequiv/g | Radiolabel recovery [22]: 63 ngequiv/g | Radiolabel recovery [23]: 9.2 ngequiv/g | Radiolabel recovery [24]: 4.6 ngequiv/g | Radiolabel recovery [25]: 35.8 ngequiv/g | Radiolabel recovery [26]: 8.43 ngequiv/g | Radiolabel recovery [27]: 66.9 ngequiv/g | Radiolabel recovery [28]: 1070 ngequiv/g | Radiolabel recovery [29]: 121 ngequiv/g | Radiolabel recovery [30]: 10.8 ngequiv/ml | Radiolabel recovery [31]: 1.65 ngequiv/ml | Radiolabel recovery [32]: 12.8 ngequiv/g | Radiolabel recovery [33]: 299 ngequiv/g
SMILES: C[C@H]1O[C@@H](O[C@H]2[C@H](O)[C@@H](O)[C@@H](O[14C@H]3[14C@H](O)[14CH2]N[14C@@H]3[14CH2]O)O[C@@H]2CO)[C@H](O)[C@@H](O)[C@@H]1O
